Columns and labels:
Rattus norvegicus [1] = test: Antinociceptive activity in Wistar rat partial sciatic nerve ligation model assessed as reversal of mechanical allodynia at 100 mg/kg, ip after 120 mins (reference value: 2.9 +/- 0.3%); format: functional; settings: route intraperitoneal
Rattus norvegicus [2] = test: Antinociceptive activity in Wistar rat partial sciatic nerve ligation model assessed as reversal of mechanical allodynia at 100 mg/kg, ip after 60 mins (reference value: 2.8 +/- 0.3%); format: functional; settings: route intraperitoneal
Rattus norvegicus [3] = test: Antinociceptive activity in Wistar rat partial sciatic nerve ligation model assessed as reversal of mechanical allodynia at 100 mg/kg, ip after 30 mins (reference value: 2.9 +/- 0.3%); format: functional; settings: route intraperitoneal
Rattus norvegicus [4] = test: Antinociceptive activity in Wistar rat chronic constriction injury model assessed as reversal of mechanical allodynia at 100 mg/kg, ip after 120 mins (reference value: 5.3 +/- 0.5%); format: functional; settings: route intraperitoneal
Rattus norvegicus [5] = test: Antinociceptive activity in Wistar rat chronic constriction injury model assessed as reversal of mechanical allodynia at 100 mg/kg, ip after 60 mins (reference value: 4.9 +/- 1.0%); format: functional; settings: route intraperitoneal
Rattus norvegicus [6] = test: Antinociceptive activity in Wistar rat chronic constriction injury model assessed as reversal of mechanical allodynia at 100 mg/kg, ip after 30 mins (reference value: 4.7 +/- 2.1%); format: functional; settings: route intraperitoneal
Rattus norvegicus [7] = test: Antinociceptive activity in Wistar rat partial sciatic nerve ligation model assessed as reversal of cold allodynia at 100 mg/kg, ip after 120 mins (reference value: 1.5 +/- 0.5%); format: functional; settings: route intraperitoneal
Rattus norvegicus [8] = test: Antinociceptive activity in Wistar rat partial sciatic nerve ligation model assessed as reversal of cold allodynia at 100 mg/kg, ip after 60 mins (reference value: 2.5 +/- 0.3%); format: functional; settings: route intraperitoneal
Rattus norvegicus [9] = test: Antinociceptive activity in Wistar rat partial sciatic nerve ligation model assessed as reversal of cold allodynia at 100 mg/kg, ip after 30 mins (reference value: 4.1 +/- 1.0%); format: functional; settings: route intraperitoneal
Rattus norvegicus [10] = test: Antinociceptive activity in Wistar rat chronic constriction injury model assessed as reversal of cold allodynia at 100 mg/kg, ip after 120 mins (reference value: 5.4 +/- 1.9%); format: functional; settings: route intraperitoneal
Rattus norvegicus [11] = test: Antinociceptive activity in Wistar rat chronic constriction injury model assessed as reversal of cold allodynia at 100 mg/kg, ip after 60 mins (reference value: 6.3 +/- 1.9%); format: functional; settings: route intraperitoneal
Rattus norvegicus [12] = test: Antinociceptive activity in Wistar rat chronic constriction injury model assessed as reversal of cold allodynia at 100 mg/kg, ip after 30 mins (reference value: 0.6 +/- 2.7%); format: functional; settings: route intraperitoneal
Rattus norvegicus [13] = test: Antinociceptive activity in Wistar rat partial sciatic nerve ligation model assessed as reversal of tactile allodynia at 100 mg/kg, ip after 120 mins relative to control; format: functional; settings: route intraperitoneal
Rattus norvegicus [14] = test: Antinociceptive activity in Wistar rat partial sciatic nerve ligation model assessed as reversal of tactile allodynia at 100 mg/kg, ip after 60 mins (reference value: 12.5 +/- 1.2%); format: functional; settings: route intraperitoneal
Rattus norvegicus [15] = test: Antinociceptive activity in Wistar rat partial sciatic nerve ligation model assessed as reversal of tactile allodynia at 100 mg/kg, ip after 30 mins (reference value: 7.7 +/- 0.7%); format: functional; settings: route intraperitoneal
Rattus norvegicus [16] = test: Antinociceptive activity in Wistar rat chronic constriction injury model assessed as reversal of tactile allodynia at 100 mg/kg, ip after 120 mins (reference value: 4.1 +/- 2.1%); format: functional; settings: route intraperitoneal
Rattus norvegicus [17] = test: Antinociceptive activity in Wistar rat chronic constriction injury model assessed as reversal of tactile allodynia at 100 mg/kg, ip after 60 mins (reference value: 1.3 +/- 0.3%); format: functional; settings: route intraperitoneal
Rattus norvegicus [18] = test: Antinociceptive activity in Wistar rat chronic constriction injury model assessed as reversal of tactile allodynia at 100 mg/kg, ip after 30 mins (reference value: 3.4 +/- 0.8%); format: functional; settings: route intraperitoneal
Rattus norvegicus [19] = test: Antinociceptive activity in Wistar rat partial sciatic nerve ligation model assessed as reversal of spontaneous pain response at 100 mg/kg, ip after 120 mins (reference value: 1.2 +/- 0.1%); format: functional; settings: route intraperitoneal
Rattus norvegicus [20] = test: Antinociceptive activity in Wistar rat partial sciatic nerve ligation model assessed as reversal of spontaneous pain response at 100 mg/kg, ip after 60 mins (reference value: 2.9 +/- 0.3%); format: functional; settings: route intraperitoneal
Rattus norvegicus [21] = test: Antinociceptive activity in Wistar rat partial sciatic nerve ligation model assessed as reversal of spontaneous pain response at 100 mg/kg, ip after 30 mins (reference value: 3.2 +/- 0.3%); format: functional; settings: route intraperitoneal
Rattus norvegicus [22] = test: Antinociceptive activity in Wistar rat chronic constriction injury model assessed as reversal of spontaneous pain response at 100 mg/kg, ip after 120 mins (reference value: 4.5 +/- 0.2%); format: functional; settings: route intraperitoneal
Rattus norvegicus [23] = test: Antinociceptive activity in Wistar rat chronic constriction injury model assessed as reversal of spontaneous pain response at 100 mg/kg, ip after 60 mins (reference value: 4.6 +/- 0.6%); format: functional; settings: route intraperitoneal
Rattus norvegicus [24] = test: Antinociceptive activity in Wistar rat chronic constriction injury model assessed as reversal of spontaneous pain response at 100 mg/kg, ip after 30 mins (reference value: 8.9 +/- 4.6%); format: functional; settings: route intraperitoneal
Mus musculus [25] = test: Antinociceptive activity in Swiss albino mouse assessed as inhibition of formalin-induced flinching at 100 mg/kg administered 30 mins prior to test measured for 10 to 30 mins relative to control; format: functional
Mus musculus [26] = test: Antinociceptive activity in Swiss albino mouse assessed as inhibition of formalin-induced flinching at 100 mg/kg administered 30 mins prior to test measured up to 5 mins relative to control; format: functional
Mus musculus [27] = test: Antinociceptive activity in Swiss albino mouse assessed as inhibition of acetic acid-induced writhing at 100 mg/kg administered 30 mins prior to acetic acid-challenge measured for 30 mins relative to control; format: functional
Summary of the method: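 Swiss albino mice (20–25 g, either sex); writhing induced by i.p. 0.1 mL of 2.0% v/v acetic acid given half an hour after test compound dosing.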

Mus musculus [28] = test: Neurotoxicity in Swiss albino mouse assessed as minimal motor impairment at 300 mg/kg after 4 hrs by rotarod test; format: toxicity, organism-based; set-up: dose 300 mg/kg; settings: in vivo
Summary of the method: (§1)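 Swiss albino mice of either sex, 20-25 g, dosed at 30, 100 and 300 mg/kg, three per group. Minimal motor impairment scored by rotarod at 0.5 and 4.0 h after dosing. Reported value is the lowest dose giving impairment in half or more of the mice.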

Mus musculus [29] = test: Neurotoxicity in Swiss albino mouse assessed as minimal motor impairment at 300 mg/kg after 0.5 hrs by rotarod test; format: toxicity, organism-based; set-up: dose 300 mg/kg; settings: in vivo; summary of the method: as §1

Compound | Activity (Rattus norvegicus [1]) | Activity (Rattus norvegicus [2]) | Activity (Rattus norvegicus [3]) | Activity (Rattus norvegicus [4]) | Activity (Rattus norvegicus [5]) | Activity (Rattus norvegicus [6]) | Activity (Rattus norvegicus [7]) | Activity (Rattus norvegicus [8]) | Activity (Rattus norvegicus [9]) | Activity (Rattus norvegicus [10]) | Activity (Rattus norvegicus [11]) | Activity (Rattus norvegicus [12]) | Activity (Rattus norvegicus [13]) | Activity (Rattus norvegicus [14]) | Activity (Rattus norvegicus [15]) | Activity (Rattus norvegicus [16]) | Activity (Rattus norvegicus [17]) | Activity (Rattus norvegicus [18]) | Activity (Rattus norvegicus [19]) | Activity (Rattus norvegicus [20]) | also measured
CCN1CCc2c(c(C)nn2C(=O)Nc2cccc(C(F)(F)F)c2)C1 | 10.6% | 11.1% | 15.6% | 21.8% | 20.5% | 13.4% | 20.9% | 15.7% | 30.2% | 7% | 13.7% | 12.1% | 11.1% | 11.1% | 69.7% | 11.8% | 11.8% | 4.41% | 13.8% | 10.2% | Activity (Rattus norvegicus [21]): 20.7%; Activity (Rattus norvegicus [22]): 12.5%; Activity (Rattus norvegicus [23]): 15.2%; Activity (Rattus norvegicus [24]): 13.3%; inhibition in vivo at 100 mg/kg (Mus musculus [25]): 23.1%; inhibition in vivo at 100 mg/kg (Mus musculus [26]): 4.4%; inhibition in vivo at 100 mg/kg (Mus musculus [27]): 56.1%; Activity (Mus musculus [28]): Non-toxic; Activity (Mus musculus [29]): Non-toxic
CCN1CCc2c(c(C(C)(C)C)nn2C(=O)Nc2cc(C)ccc2C)C1 | 14.3% | 7.1% | 14.3% | 9.1% | 18.2% | 18.2% | 9.5% | 12.7% | 12% | 40.5% | 10.1% | 17.9% | 4.5% | 16.7% | 36.4% | 44.7% | 9.7% | 4.5% | 13.6% | 14.4% | Activity (Rattus norvegicus [21]): 4.9%; Activity (Rattus norvegicus [22]): 12.4%; Activity (Rattus norvegicus [23]): 19.8%; Activity (Rattus norvegicus [24]): 21.1%; inhibition in vivo at 100 mg/kg (Mus musculus [25]): 15.7%; inhibition in vivo at 100 mg/kg (Mus musculus [26]): 0%; inhibition in vivo at 100 mg/kg (Mus musculus [27]): 63.1%; Activity (Mus musculus [28]): Non-toxic; Activity (Mus musculus [29]): Non-toxic
CCN1CCc2c(c(C)nn2C(=O)Nc2ccc(Br)cc2)C1 | 40% | 70% | 50% | 61.1% | 66.7% | 83.3% | 41.5% | 43.7% | 59.7% | 32.6% | 38.1% | 67.4% | 29.2% | 58.3% | 58.3% | 57.7% | 70.5% | 57.7% | 41.3% | 60.8% | Activity (Rattus norvegicus [21]): 56.7%; Activity (Rattus norvegicus [22]): 63.6%; Activity (Rattus norvegicus [23]): 65.1%; Activity (Rattus norvegicus [24]): 73.9%; inhibition in vivo at 100 mg/kg (Mus musculus [25]): 81.6%; inhibition in vivo at 100 mg/kg (Mus musculus [26]): 1.7%; inhibition in vivo at 100 mg/kg (Mus musculus [27]): 59.7%; Activity (Mus musculus [28]): Non-toxic; Activity (Mus musculus [29]): Non-toxic
CCN1CCc2c(c(C)nn2C(=O)Nc2c(C)cccc2C)C1 | 44.4% | 69.4% | 57.8% | 26.1% | 73.2% | 67% | 37.2% | 41.6% | 61.3% | 13.4% | 52.6% | 63.4% | 38.3% | 46.4% | 18.4% | 65.1% | 58% | 55% | 58.4% | 66.1% | Activity (Rattus norvegicus [21]): 70.3%; Activity (Rattus norvegicus [22]): 53.7%; Activity (Rattus norvegicus [23]): 68.3%; Activity (Rattus norvegicus [24]): 77.3%; inhibition in vivo at 100 mg/kg (Mus musculus [25]): 78.9%; inhibition in vivo at 100 mg/kg (Mus musculus [26]): 12.2%; inhibition in vivo at 100 mg/kg (Mus musculus [27]): 60.5%; Activity (Mus musculus [28]): Non-toxic; Activity (Mus musculus [29]): Non-toxic
CCN1CCc2c(c(C)nn2C(=O)Nc2ccc(F)cc2F)C1 | 63.3% | 58.9% | 62.1% | 63.3% | 58.9% | 62.1% | 40% | 35.4% | 58.7% | 40.6% | 53.1% | 72.7% | 39.2% | 41.7% | 58.3% | 67% | 69.6% | 39.3% | 14.7% | 28.2% | Activity (Rattus norvegicus [21]): 59.2%; Activity (Rattus norvegicus [22]): 72.8%; Activity (Rattus norvegicus [23]): 63.6%; Activity (Rattus norvegicus [24]): 69.3%; inhibition in vivo at 100 mg/kg (Mus musculus [25]): 14.3%; inhibition in vivo at 100 mg/kg (Mus musculus [26]): 7.8%; inhibition in vivo at 100 mg/kg (Mus musculus [27]): 76.3%; Activity (Mus musculus [28]): Non-toxic; Activity (Mus musculus [29]): Non-toxic

From ChEMBL document CHEMBL2412964, “Discovery of novel tetrahydro-pyrazolo [4,3-c] pyridines for the treatment of neuropathic pain: synthesis and neuropharmacology” (Eur J Med Chem, 2013)
